The text below walks through data of PMC5388221 (Drug Design, Development and Therapy, 2017).

Data set [1] relates to bloodstream trypomastigotes (BTs) of T. cruzi (Y strain). Put plainly: Trypanocidal assay against bloodstream trypomastigotes. The class given is cell-based, Trypanosoma cruzi. To be noted: for SI (LC50/EC50), BTs: LC50 on cardiac cells at 24 h, BTs 24 h/37°C; for EC50: read-out: EC50 (µM), BTs. A digest of the protocol: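 Bloodstream trypomastigotes come from Swiss mice at peak parasitemia. They are incubated at 5×10^6/mL in RPMI 1640 plus 10% fetal bovine serum with serial dilutions of test compound (0.001–10.6 µM) for 24 h at 37°C. Motile live parasites are counted by light microscopy in a Neubauer chamber; EC50 is a 50% drop versus untreated. SI = 24 h MTT LC50 on uninfected mouse cardiac cells/EC50.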

In data set [2] the test system is intracellular amastigotes of T. cruzi (Y strain). Put plainly: Effect against intracellular parasites in infected cardiac cell cultures. It counts as cell-based, Trypanosoma cruzi. To be noted: for SI (LC50/EC50), intracellular amastigotes: LC50 on cardiac cells at 48 h, 48 h/37°C. A digest of the protocol:
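T. cruzi Y strain infects primary embryonic Swiss mouse cardiac cells (parasite:host 10:1, 24 h), which are then washed. Cells are exposed to test compound (0.043–3.5 µM) for 48 h at 37°C in 5% CO2, then Bouin-fixed and Giemsa-stained. Infective index is % infected cells × mean parasites per infected cell; EC50 is 50% index reduction versus untreated. SI = 48 h MTT LC50 (uninfected cells)/EC50.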

For data set [3] the following is noted: fast plasmatic clearance profile; cited from earlier work.
In data set [4] the test system is intracellular amastigotes of T. cruzi (Y strain). Conditions: read-out: EC50, infection of T. cruzi-infected CCs; after 48 h of treatment; cited from earlier work.

Like-named read-outs stand apart in the source and are kept apart here.

For orientation: EC50 means the concentration that produces a half-maximal response. Consider “2,5-Bis[2-isopropoxy-4-(2-pyridylimino) aminophenyl]thiophene [DB1957]”, for which the “SI (LC50/EC50), BTs” value in data set [1] was 17. The EC50 in data set [1] (24 h/37°C, Y strain) was 0.068 ± 0.0014 µM. Also, the “SI (LC50/EC50), intracellular amastigotes” value in data set [2] was 6.

`CC1CS(=O)(=O)CCN1/N=C/c1ccc([N+](=O)[O-])o1` (stereo not shown) [nifurtimox]: the Half-life in data set [3] is given as 3 h.

For the compound “2,5-Bis[2-(2,2,2-trifluoroethoxy)-4-(2-pyridylimino)aminophenyl]furan [DB1959]”, the “SI (LC50/EC50), BTs” value in data set [1] is on record as 45. The EC50 in data set [1] (24 h/37°C, Y strain) was found to be 0.078 ± 0.01 µM. The “SI (LC50/EC50), intracellular amastigotes” value in data set [2] worked out at 1.6.

Turning to `O=C(Cn1ccnc1[N+](=O)[O-])NCc1ccccc1` [Bz, benznidazole, reference compound], in data set [1], the “SI (LC50/EC50), BTs” value is >77. Further, the EC50 was 12.9 ± 1.93 µM in data set [1] (Trypanosoma cruzi, 24 h) and 3.7 ± 1.72 µM in data set [2] (Trypanosoma cruzi, 48 h, read-out: EC50 (µM), intracellular amastigotes). Also, the “SI (LC50/EC50), intracellular amastigotes” value in data set [2] is >360.

Consider “2,5-Bis[2-isobutoxy-4-(2-pyridylimino) aminophenyl]furan hydrochloride [DB1890B]”, for which, in data set [1], the “SI (LC50/EC50), BTs” value was 760. Besides, the EC50 in data set [1] (24 h/37°C, Y strain) is 0.014 ± 0.007 µM; in data set [4], 900 nM. Besides, in data set [2], the “SI (LC50/EC50), intracellular amastigotes” value is listed as 9.7.

On to `CC(C)Oc1cc(NC(=N)c2ccccn2)ccc1-c1ccc(-c2ccc(NC(=N)c3ccccn3)cc2OC(C)C)s1` [DB1867, reference compound], for which, in data set [4], the EC50 is 58 nM.
